Results taken from ChEMBL document CHEMBL1133106, “Synthesis and evaluation of peptidomimetics as selective inhibitors and active site probes of nitric oxide synthases” (J Med Chem, 2000).
Non-standard residues stand in square brackets, D forms with d. Residues, ends and D or L forms follow the SMILES beside them. *: point of attachment. Arg(NO2) = N=C(NCCC[C@H](N)C(=O)O)N[N+](=O)[O-]; NMeDab = CN[C@@H](CCN)C(=O)O; Orn = NCCC[C@H](N)C(=O)O; Dab = NCC[C@H](N)C(=O)O; Cbz = O=C(OCc1ccccc1)*; OtBu = CC(C)(C)O*

Tests used:
Nitric oxide synthase 3 = target: T1, Nitric oxide synthase 3 (Bos taurus, UniProt P29473)
T1 sequence (P29473 whole entry): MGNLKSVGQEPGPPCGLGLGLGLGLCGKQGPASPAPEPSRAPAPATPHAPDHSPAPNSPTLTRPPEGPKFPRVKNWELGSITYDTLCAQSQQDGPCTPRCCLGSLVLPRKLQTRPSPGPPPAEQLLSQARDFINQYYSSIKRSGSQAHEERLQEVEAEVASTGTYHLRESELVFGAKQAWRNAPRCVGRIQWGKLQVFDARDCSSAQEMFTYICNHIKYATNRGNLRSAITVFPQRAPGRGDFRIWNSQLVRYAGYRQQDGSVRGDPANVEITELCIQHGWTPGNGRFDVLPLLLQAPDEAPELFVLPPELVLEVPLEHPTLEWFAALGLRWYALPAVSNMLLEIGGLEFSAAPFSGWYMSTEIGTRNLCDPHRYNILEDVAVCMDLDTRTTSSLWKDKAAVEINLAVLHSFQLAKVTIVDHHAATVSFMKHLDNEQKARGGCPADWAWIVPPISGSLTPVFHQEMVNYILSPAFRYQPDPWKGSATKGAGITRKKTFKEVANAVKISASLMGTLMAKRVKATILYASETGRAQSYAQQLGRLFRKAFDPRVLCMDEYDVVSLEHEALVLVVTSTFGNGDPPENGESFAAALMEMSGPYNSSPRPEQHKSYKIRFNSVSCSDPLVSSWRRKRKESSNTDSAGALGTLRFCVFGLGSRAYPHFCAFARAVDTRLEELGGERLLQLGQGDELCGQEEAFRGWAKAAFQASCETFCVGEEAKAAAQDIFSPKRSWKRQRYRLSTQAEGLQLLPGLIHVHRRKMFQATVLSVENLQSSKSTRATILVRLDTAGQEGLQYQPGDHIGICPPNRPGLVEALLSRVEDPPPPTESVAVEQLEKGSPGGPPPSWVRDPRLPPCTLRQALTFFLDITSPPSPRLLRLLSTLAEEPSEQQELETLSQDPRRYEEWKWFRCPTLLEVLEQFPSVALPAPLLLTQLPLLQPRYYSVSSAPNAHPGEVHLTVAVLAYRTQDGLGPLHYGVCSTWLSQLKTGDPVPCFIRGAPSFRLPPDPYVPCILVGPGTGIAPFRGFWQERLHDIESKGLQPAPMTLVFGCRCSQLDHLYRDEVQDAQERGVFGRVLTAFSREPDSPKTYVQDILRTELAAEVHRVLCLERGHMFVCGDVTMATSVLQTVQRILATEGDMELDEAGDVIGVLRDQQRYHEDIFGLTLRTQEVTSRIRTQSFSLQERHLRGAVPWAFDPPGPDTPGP

[1] = target: T2, Nitric oxide synthase, inducible (Mus musculus, UniProt P29477)
T2 sequence (P29477 whole entry): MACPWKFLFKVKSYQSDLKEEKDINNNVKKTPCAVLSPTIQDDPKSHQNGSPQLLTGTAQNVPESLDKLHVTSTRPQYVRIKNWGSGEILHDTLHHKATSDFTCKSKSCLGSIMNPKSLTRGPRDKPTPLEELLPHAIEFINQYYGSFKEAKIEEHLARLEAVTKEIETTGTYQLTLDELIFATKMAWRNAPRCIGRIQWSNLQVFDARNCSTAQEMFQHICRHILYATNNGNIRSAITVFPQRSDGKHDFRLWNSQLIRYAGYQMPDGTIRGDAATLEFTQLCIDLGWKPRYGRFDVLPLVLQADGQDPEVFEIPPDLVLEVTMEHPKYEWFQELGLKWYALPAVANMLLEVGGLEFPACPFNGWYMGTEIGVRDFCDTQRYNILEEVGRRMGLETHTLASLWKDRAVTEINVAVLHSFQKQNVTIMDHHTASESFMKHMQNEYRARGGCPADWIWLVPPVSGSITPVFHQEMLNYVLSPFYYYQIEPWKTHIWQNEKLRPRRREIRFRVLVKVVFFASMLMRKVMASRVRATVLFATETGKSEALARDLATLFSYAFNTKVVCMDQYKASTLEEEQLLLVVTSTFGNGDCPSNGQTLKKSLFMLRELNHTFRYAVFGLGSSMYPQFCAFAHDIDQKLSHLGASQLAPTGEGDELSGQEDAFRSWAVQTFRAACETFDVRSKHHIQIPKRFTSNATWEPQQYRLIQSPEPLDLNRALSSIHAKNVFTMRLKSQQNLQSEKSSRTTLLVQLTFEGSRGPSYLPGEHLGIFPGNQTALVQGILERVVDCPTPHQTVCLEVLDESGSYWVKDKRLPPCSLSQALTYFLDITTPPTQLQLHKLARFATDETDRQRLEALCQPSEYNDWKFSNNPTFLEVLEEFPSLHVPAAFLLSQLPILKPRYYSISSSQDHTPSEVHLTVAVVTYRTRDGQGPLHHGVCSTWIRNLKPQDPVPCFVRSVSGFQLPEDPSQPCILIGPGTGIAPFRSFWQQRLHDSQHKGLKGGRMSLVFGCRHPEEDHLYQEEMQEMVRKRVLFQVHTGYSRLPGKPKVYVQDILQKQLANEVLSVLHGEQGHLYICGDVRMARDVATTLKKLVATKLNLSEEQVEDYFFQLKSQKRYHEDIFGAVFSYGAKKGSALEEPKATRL

[2] = Ratio of binding affinity of eNOS to nNOS
Summary of the method: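 Ratio of apparent Ki values (eNOS Ki over nNOS Ki). Recombinant bovine eNOS and nNOS were isolated from E. coli expression. NO formation was followed by the hemoglobin capture assay with 10 µM L-arginine and at least three inhibitor concentrations.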

[3] = Binding affinity against bovine brain nNOS (neuronal).

| Structure (SMILES) | Ki (Nitric oxide synthase 3) [µM] | Ki [1] [µM] | Ratio [2] | Ki [3] [µM] |
| --- | --- | --- | --- | --- |
| N=C(NCCC[C@H](NC(=O)OCc1ccccc1)C(=O)N[C@@H](CCN)C(N)=O)N[N+](=O)[O-] (Cbz-[Arg(NO2)]-[Dab]-NH2) | 827 | 1600 | – | – |
| CN(C(=O)[C@@H](N)CCC/N=C(\N)N[N+](=O)[O-])[C@@H](CCCCN)C(N)=O | 631 | 1900 | 86 | – |
| CC(=O)N[C@@H](CCC/N=C(\N)N[N+](=O)[O-])C(=O)N[C@@H](CCN)C(N)=O (Ac-[Arg(NO2)]-[Dab]-NH2) | – | – | 9 | – |
| NCCN(CC(N)=O)C(=O)[C@@H](N)CCC/N=C(\N)N[N+](=O)[O-] | – | – | 3 | – |
| NCC[C@H](NC(=O)[C@H](CCC/N=C(\N)N[N+](=O)[O-])NC(=O)OCc1ccccc1)C(N)=O (Cbz-[Arg(NO2)]-[Dab]-NH2) | – | – | 16 | – |
| NCCNC(=O)[C@@H](N)CCC/N=C(\N)N[N+](=O)[O-] | – | – | 368 | – |
| NCCC[C@H](NC(=O)[C@@H](N)CCC/N=C(/N)N[N+](=O)[O-])C(N)=O (H-[Arg(NO2)]-[Orn]-NH2) | – | – | – | 0.33 |
| NCC[C@H](NC(=O)[C@@H](N)CCC/N=C(\N)N[N+](=O)[O-])C(=O)O (H-[Arg(NO2)]-[Dab]-OH) | – | – | 3.5 | – |
| CN(C(=O)[C@@H](N)CCC/N=C(\N)N[N+](=O)[O-])[C@@H](CCN)C(N)=O | – | – | 40 | – |
| N=C(NCCC[C@H](N)C(=O)N(CCN)CC(N)=O)N[N+](=O)[O-] | 55.5 | 760 | – | – |
| N=C(NCCC[C@H](N)C(=O)N(CCCN)CC(N)=O)N[N+](=O)[O-] | 108 | 1000 | – | – |
| NCCCC[C@H](NC(=O)[C@@H](N)CCC/N=C(\N)N[N+](=O)[O-])C(N)=O (H-[Arg(NO2)]-Lys-NH2) | – | – | – | 0.45 |
| CC(=O)N[C@@H](CCCNC(=N)N[N+](=O)[O-])C(=O)N[C@@H](CCN)C(N)=O (Ac-[Arg(NO2)]-[Dab]-NH2) | 263 | 2600 | – | – |
| NCCCCNC(=O)[C@@H](N)CCC/N=C(\N)N[N+](=O)[O-] | – | – | 200 | – |
| N=C(NCCC[C@H](N)C(=O)NCCCN)N[N+](=O)[O-] | 213 | 118 | – | – |
| N=C(NCCC[C@H](N)C(=O)NCCN)N[N+](=O)[O-] | 199 | 100 | – | – |
| CC(C)(C)OC(=O)[C@H](CCN)NC(=O)[C@@H](N)CCC/N=C(\N)N[N+](=O)[O-] (H-[Arg(NO2)]-[Dab]-OtBu) | – | – | 28 | – |
| NCCCN(CC(N)=O)C(=O)[C@@H](N)CCC/N=C(\N)N[N+](=O)[O-] | – | – | 3.5 | – |
| NCCCNC(=O)[C@@H](N)CCC/N=C(\N)N[N+](=O)[O-] | – | – | 163 | – |
| N=C(NCCC[C@H](N)C(=O)N[C@@H](CCN)C(=O)O)N[N+](=O)[O-] (H-[Arg(NO2)]-[Dab]-OH) | 98 | 1210 | – | – |
| CN(C(=O)[C@@H](N)CCC/N=C(\N)N[N+](=O)[O-])[C@@H](CCCN)C(N)=O | 623 | 1300 | 135 | – |
| CN(C(=O)[C@@H](N)CCCNC(=N)N[N+](=O)[O-])[C@@H](CCN)C(N)=O (H-[Arg(NO2)]-[NMeDab]-NH2) | 95 | 340 | – | – |
| NCCCCN(CC(N)=O)C(=O)[C@@H](N)CCC/N=C(\N)N[N+](=O)[O-] | 197 | 1100 | 4 | – |
| COC(=O)[C@H](CCN)NC(=O)[C@@H](N)CCC/N=C(\N)N[N+](=O)[O-] (H-[Arg(NO2)]-[Dab]-OMe) | – | – | 798 | – |
| CC(C)(C)OC(=O)[C@H](CCN)NC(=O)[C@@H](N)CCCNC(=N)N[N+](=O)[O-] (H-[Arg(NO2)]-[Dab]-OtBu) | 288 | 413 | – | – |
| COC(=O)[C@H](CCN)NC(=O)[C@@H](N)CCCNC(=N)N[N+](=O)[O-] (H-[Arg(NO2)]-[Dab]-OMe) | 463 | 27 | – | – |
| N=C(NCCC[C@H](N)C(=O)NCCCCN)N[N+](=O)[O-] | 70 | 108 | – | – |
